Our source for the IC50, half-life and k cat/Km values is ChEMBL document CHEMBL1133127, “Activation of antibacterial prodrugs by peptide deformylase” (Bioorg Med Chem Lett, 2000).

Bounds are passed on as bounds.

In data set [1] the test system is Escherichia coli. Description: The compound was tested for its antibacterial activity against Escherichia coli BL21(DE3) cells in luria broth. Type of data set: functional, organism-based.
Data set [2] is described as follows: Half-life was determined. Type of data set: ADME. Particulars: human. The essentials: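 Deformylated intermediate cyclizes to diketopiperazine, releasing FdU. Followed by C18 HPLC at 214 nm after PDF treatment in 20 mM sodium phosphate pH 7.4. First-order fit of ln(A0/A) versus time; half-life taken from the fit.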
The test system of data set [3] is Escherichia coli. Kind of data set: The compound was tested for activation by purified Escherichia coli PDF in vitro by measuring deformylation at pH 7.4. It is filed as functional. The gist of the method: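 Purified E. coli PDF added to prodrug (~1 mM) in 20 mM sodium phosphate pH 7.4. Aliquots taken over time and quenched with equal volume 100 mM TFA. Analysed by C18 HPLC at 214 nm; kcat/KM derived from deformylation to intermediate.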

For data set [4], the system named is Escherichia coli. Description: Compound was tested for its antibacterial activity against Escherichia coli BL21(DE3) cells in luria broth. It is filed as functional, organism-based.
Data set [5] relates to Staphylococcus epidermidis. Description: The compound was tested for its antibacterial activity against Staphylococcus epidermidis. It is filed as functional, organism-based.
The subject of data set [6] is Staphylococcus epidermidis. Kind of data set: Compound was tested for its antibacterial activity against Staphylococcus epidermidis. Type of data set: functional, organism-based.

`CSCC[C@H](NC=O)C(=O)N1CCC[C@H]1C(=O)OCC1OC(n2cc(F)c(=O)[nH]c2=O)CC1O` (some centres not stated): the IC50 in the data set with Escherichia coli [1] is > 100 µM. For the same compound, the half-life in data set [2] amounted to 4.68 min.

Regarding `CSCC[C@H](NC=O)C(=O)NC(C)(C)C(=O)OCC1OC(n2cc(F)c(=O)[nH]c2=O)CC1O` (some centres not stated), the k cat/Km with Escherichia coli [3] came to 28900 M⁻¹ s⁻¹. The half-inhibitory concentration (IC50) was > 100 µM with Escherichia coli [4], 50 µM in data set [5] and ~50 µM in data set [6]. Further, the half-life in data set [2] turned out to be 51.1 min.

In the case of `CSCC[C@H](NC=O)C(=O)N(C)[C@@H](CC(C)C)C(=O)OCC1OC(n2cc(F)c(=O)[nH]c2=O)CC1O` (some centres not stated), the half-maximal inhibitory concentration (IC50) with Escherichia coli [1] is > 100 µM. For the same compound, the k cat/Km with Escherichia coli [3] was found to be 1650 M⁻¹ s⁻¹. Also, the half-life in data set [2] was 2.07 min.

In the case of `CSCC[C@H](NC=O)C(=O)N1CCC[C@@H]1C(=O)OCC1OC(n2cc(F)c(=O)[nH]c2=O)CC1O` (some centres not stated), in the data set with Escherichia coli [1], the IC50 is > 100 µM. Moreover, the half-life in data set [2] was 15.2 min.
